From PubChem BioAssay
HUVEC inhibit – human endothelial cell proliferation inhibition | AID 648 | viability, % at 10 µM (by protocol) | HUVEC proliferation, CellTiter-Glo luminescence, 72 h; active compounds read low | 86,000 tested, 1.1% active;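 active means viability at or below 30%; inactive means viability above 30%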
PTEN del growth – growth suppressors of cells with PTEN tumor suppressor deletion; HCT116 PTEN-null viability, CellTiter-Glo, 60 h; active compounds read low; viability, % at 10 µM; 140,000 tested, 1.2% active;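 active means viability at or below a set limit, 4 SD under the median of all tested compounds, cut at about 3.7% in these data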;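 further: PTEN knockout HCT116 line with beta catenin targeted HCT116 as companion control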
H69AR inhibit – growth inhibitors of human H69AR lung tumor cells | H69AR lung tumor viability, ATP luminescence, 72 h; active compounds read low | viability, % at 10 µM | 85,000 tested, 6% active;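 active means viability at or below 40%; inactive means viability above 40%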;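 further: multidrug resistant small cell line overexpressing MRP-1 efflux transporter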
bCat KO growth – beta-catenin-lacking colon tumor cell growth suppression; HCT116 beta-catenin knockout viability, CellTiter-Glo, 60 h; active compounds read low; viability, % at 10 µM; 140,000 tested, 1.5% active;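 active means viability at or under a set limit, the compound median less 4 SD, cut at about 6% in these data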
Lung fibro prol – blocks proliferation of human lung fibroblasts | 85,000 tested, 1.1% active | AID 719 | LL 47 human lung fibroblast viability, ATP luminescence; active compounds read low | viability, % at 10 µM;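 active means viability at or below 50% in the single dose screen; inactive means viability above 50%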;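 further: compound exposure lasted 72 h before the ATP readout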
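Test system: LL 47 human lung fibroblasts / Quantity: 1,150 cells in each well / Medium: IMEM growth medium with 15% fetal bovine serum / Incubation: 72 h compound exposure at 37 °C after overnight plating / Detection: CellTiter-Glo luminescence measuring cellular ATP / Read-out: % viability versus median cells-only luminescence / Benchmarks: cell-only wells, no compound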
Hits are given with their value; n = inactive; x = no result given. The full list was thinned out, with hits kept by preference.

SMILES | HUVEC inhibit | PTEN del growth | H69AR inhibit | bCat KO growth | Lung fibro prol
C=CCC(CC=C)(NC(=O)c1cccc(C)c1)c1ccccc1 | x | n | x | n | x
O=C1C=C(Nc2ccccc2O)c2ccccc2C1=O | 4.7 | 1.8 | 7.9 | 2.3 | 13.0
CC(Oc1ccc(Cl)cc1Cl)c1nc(-c2ccc(NC(=O)c3ccccn3)cc2)no1 (stereo unspecified) | n | n | 29 | n | n
C=CCn1c(SCc2nc3ccccc3c(=O)[nH]2)nc2ccccc2c1=O | n | n | 5.6 | n | n
NS(=O)(=O)c1ccc(NC(=O)C(Sc2ccccc2)c2ccccc2)cc1 (stereo unspecified) | x | n | x | n | x
O=C(Nc1nc2ccccc2n1CCOc1ccccc1)c1ccco1 | n | n | n | n | n
CC(C)OCCCNc1ncnc2c1cnn2-c1ccccc1 | n | n | n | n | n
CCCCN1C(=O)C2(NNc3ccccc3O2)c2ccccc21 (stereo unspecified) | x | n | x | n | x
CCOCC(=O)Nc1cccc(C(=O)OCC)c1 | n | n | 21 | n | n
CCN1/C(=C/c2ccc3cc(C)ccc3[n+]2CC)Sc2ccccc21 | x | 1.3 | x | 1.2 | x
COc1cc2c(cc1NC(=O)Cn1cnc3c1c(=O)n(C)c(=O)n3C)oc1ccccc12 | n | n | 8.1 | n | n
CCCC1=Nc2cc(C(=O)NCCCOCC)ccc2Sc2ccccc21 | n | n | 33 | n | n
NN1C(=O)c2cccc3c(C(=O)O)ccc(c23)C1=O | x | n | x | n | x
Nc1[nH]c(=O)ncc1F | n | n | n | n | n
Cc1c(CCC(=O)O)c(=O)oc2cc3occ(-c4ccc(F)cc4)c3cc12 | n | n | n | n | n
COc1ccc(CCNc2nnc(Sc3nnnn3-c3ccccc3)s2)cc1OC | n | n | 29 | n | n
CC(NC(=O)CN(c1cccc(C(F)(F)F)c1)S(=O)(=O)c1ccc(Cl)c([N+](=O)[O-])c1)c1ccccc1 (stereo unspecified) | x | n | x | 5.8 | x
Cc1ccc(S(=O)(=O)Nc2ccc(Cl)cc2)cc1NC(=O)c1cc2c(s1)CCCC2 | x | n | x | n | x
COc1ccc(C)cc1NC(=O)CN(Cc1nnc(-c2ccc(Cl)cc2)o1)C1CCCC1 | n | n | 2.4 | n | n
Cc1sc2nc(SCC(=O)NCc3ccco3)n(-c3ccccc3)c(=O)c2c1C | n | n | n | n | n
COC(=O)c1nnn(-c2nonc2N)c1CN1CCc2ccccc21 | n | n | 28 | n | n
COc1ccc(-c2cn3c(C)c(C(=O)NCc4ccc5c(c4)OCO5)sc3n2)cc1 | n | x | n | x | n
CCCCCC/C(=N/O)c1ccccn1 | 28.4 | n | 24.7 | 4.2 | n
Cn1c(C(=O)N2CCN(c3ccc(Cl)cc3)CC2)cc2c(=O)[nH]c3ccccc3c21 | n | n | 34.4 | n | n
O=C1CC(c2ccsc2)c2cc3c(cc2N1)OCCO3 (stereo unspecified) | n | n | 26.8 | n | n
SMILES | HUVEC inhibit | PTEN del growth | H69AR inhibit | bCat KO growth | Lung fibro prol
COc1ccc(/C=C/c2nc3ccccc3n2Cc2ccccc2OC)cc1 | x | 2.8 | x | 1.9 | x
CCOC(=O)c1ccc(N=CC2=C(O)CC(c3ccco3)CC2=O)cc1 (stereo unspecified) | n | x | n | x | x
COc1ccc(/C=N/n2cnc3c([nH]c4ccc(Br)cc43)c2=O)cc1CN1CCOCC1 | 23.0 | n | 3.7 | n | 8.7
CCC(NC(=O)N(Cc1ccccc1)Cc1ccc2c(c1)OCO2)(C(F)(F)F)C(F)(F)F | n | n | 37 | n | n
O=C1c2ccsc2SCCN1Cc1c(Cl)cccc1Cl | n | n | n | n | n
O=C(Nc1ccc(N2CCOCC2)cc1)c1ccc(Cl)nc1 | n | n | n | n | n
COc1ccc2cc3cc(C(=O)NCCN4CCN(c5ccccc5F)CC4)oc3nc2c1 | n | n | n | n | n
COc1ccc(C(=O)OC2CCN(c3ncc(C(F)(F)F)cc3Cl)CC2)cc1 | x | n | x | 3.4 | x
Cc1cccc(N(C)c2cc(C)nc3nc(C)nn23)c1 | n | n | 23 | n | n
Cc1nccc2[nH]c(=O)c(C(=O)NC3CCCCC3C)cc12 (stereo unspecified) | n | n | 37 | n | n
O=C(Oc1ccc(-c2nnco2)cc1)N(c1ccccc1)c1ccccc1 | n | n | n | n | n
O=C(O)c1ccc(NS(=O)(=O)c2cc(Cl)ccc2Cl)cc1 | n | n | n | n | n
C/C(=C\C(=O)c1ccccc1)Nc1ccc2c(c1)OCO2 | x | n | x | n | x
CC(=O)N1CCN(c2ccc(NC(=O)c3ccc4c(c3)OCCO4)cc2)CC1 | n | n | n | n | n
CCN1CCN(c2ncc(C(=O)Nc3c(F)cc(F)cc3Br)c3ccccc23)CC1 | n | n | 21.4 | n | n
CCOC(=O)C1CCN(c2ncnc3c2[nH]c2cccc(OC)c23)CC1 | n | n | 23 | n | n
Clc1ccc(-n2nnnc2-c2ccccc2)cc1Cl | n | n | n | n | n
Oc1ccc2ccccc2c1/C=N/Nc1ccccc1 | x | n | x | n | x
COc1ccc(OC)c(C2CC(=O)c3c([nH]c(C(=O)OCC4CCCO4)c3C)C2)c1 (stereo unspecified) | x | n | x | n | x
CCn1c(NC(=O)c2cccs2)nc2ccccc21 | n | n | 33 | n | n
COc1ccc(C2c3c(ncn(CCN4CCOCC4)c3=N)Oc3ccc4ccccc4c32)cc1 (stereo unspecified) | 29 | 1.1 | 1.3 | 1.5 | n
COC(=O)c1[nH]c2c(c1C)C(=O)CC(c1cc(OC)ccc1OC)C2 (stereo unspecified) | n | n | 21.8 | n | n
c1ccc(C2c3c(ccc4ccccc34)Oc3ncn4nc(-c5ccco5)nc4c32)cc1 (stereo unspecified) | x | n | x | n | x
O=C(CSc1nnc(SCc2cccc3ccccc23)s1)N=Nc1c(O)[nH]c2ccccc12 | x | 1.0 | x | 4.3 | x
COCc1nnc(NC(=O)c2ccc(S(=O)(=O)N3CCCCCC3)cc2)o1 | n | n | n | n | n
SMILES | HUVEC inhibit | PTEN del growth | H69AR inhibit | bCat KO growth | Lung fibro prol
O=C(NC(c1ccccc1)c1ccccc1)c1cccc(S(=O)(=O)NCc2ccccc2)c1 | x | n | x | n | x
Cn1c(CNc2cccc(Cl)c2)nnc1SCC(=O)OC1CCCCC1 | 19 | n | n | n | n
O=C(NCCc1ccccc1)c1cccc([N+](=O)[O-])c1 | x | n | x | n | x
C/C(=N\NC(=O)CNc1cccc(C)c1)c1ccc(Br)s1 | x | n | x | n | x
O=C(Cc1ccc(F)cc1)Nc1c2c(nn1-c1cccc(Cl)c1)CS(=O)C2 (stereo unspecified) | n | n | n | n | n
C=CCNc1nc(N)c(C(=O)c2ccc3c(c2)OCO3)s1 | n | n | 29 | n | n
c1ccc(-c2c(-c3ccccc3)n(Cc3ccco3)c3ncnc(NCCCn4ccnc4)c23)cc1 | n | n | 9.1 | n | n
